Compound activity: PubChem BioAssay, several laboratories
iPSC survival up = enhancers of single-cell hiPSC survival, primary screen, ATPlite luminescence | 100% = ROCK inhibitor wells, 0% = DMSO | survival enhancement, % at 20 µM | 0.044% of 360,000 active | AID 602274, 2012; in the data active = survival enhancement above about 18%;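 note: cells exposed to compounds for 16 hours before the ATP read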
ABCB6 inh MLPCN = ABCB6 transporter inhibitors, primary screen, K562-ABCB6 cells, flow cytometry, MLPCN library; 0.19% of 360,000 active; AID 602162, 2011; fluorescence ratio to DMSO, % at 10 µM; K562-ABCB6 porphyrin accumulation, 1 h; stronger effect = lower value;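 active = fluorescence ratio to DMSO below 75%, the collection mean minus 3 SD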;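 note: signal is porphyrin accumulated inside mitochondria; 100% equals median channel fluorescence of DMSO control wells; lower ratio means ABCB6 inhibition with less porphyrin fluorescence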
FAS-TE inh = FAS thioesterase domain inhibitors, primary screen, biochemical, fluorescence intensity, uHTS; 0.67% of 360,000 active; recombinant FAS-TE, OMFH fluorogenic substrate, fluorescence endpoint; AID 602261, 2012; inhibition, % at 15 µM; Fatty acid synthase (Homo sapiens), P49327;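 active = compounds whose normalised, plate-corrected inhibition of enzyme fluorescence in the single-dose primary screen is 50% or more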;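 note: 0% = DMSO with enzyme and 100% = substrate without enzyme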
SENP1 FRET inh = human SENP1 catalytic domain inhibitors, primary screen, biochemical, FRET, uHTS; recombinant SENP1 catalytic domain, CyPet-SUMO1-YPet FRET cleavage; AID 624204, 2012; 0.21% of 360,000 active; inhibition, % at 10 µM;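 active = inhibition at least 30% at 10 µM, raw YFP signal under a set limit, fluorescence ratio 0.5 to 1.5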;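 note: 0% = enzyme with DMSO and 100% = no enzyme wells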
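System: Recombinant human SENP1 catalytic domain, His6-tagged | Incubation: Enzyme reaction for 50 min at room temperature, dark | Medium: Tris pH 8 with BME, BSA, NP40 and catalase | Also added: 25 nM SUMO1 FRET substrate | Compound: 10 µM single point, 0.5% DMSO | Measured by: FRET fluorescence in CFP and YFP emission channels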
FAS-TE inh conf = FAS thioesterase domain inhibitors, confirmation, biochemical, fluorescence intensity, single concentration | recombinant FAS-TE, OMFH fluorogenic substrate | AID 624325, 2012 | 45% of 2,300 active | shares compounds with FAS-TE inh | inhibition, % at 15 µM;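 active = compounds inhibiting the enzyme by at least 50% at 15 µM in any one of the replicates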;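 note: 0% = enzyme with DMSO only and 100% = wells lacking enzyme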
The depositor's hits bear a star; . = no result given. Most compounds without a hit are left out; they make up all but 1.1% or so of the library.

SMILES | iPSC survival up | ABCB6 inh MLPCN | FAS-TE inh | SENP1 FRET inh | FAS-TE inh conf
NC(=O)[C@@H]1CC2(CC(c3cccc(NC(=O)COc4ccc(Cl)cc4)c3)=NO2)CN1C(=O)COc1ccc(Cl)cc1 (stereo partly drawn) | -2 | 90 | 39 | 1 | .
Cc1ccc(Cl)cc1N1CCN(C(c2ccc(C#N)cc2)c2nnnn2C2CCCC2)CC1 (stereo not drawn) | 0 | 97 | 69* | 2 | -2
NS(=O)(=O)c1ccc(NC(=O)C2C3C=CC(C3)C2C(=O)O)cc1 (stereo not drawn) | 0 | 103 | -4 | 3 | .
COc1cc2ncc(S(=O)(=O)c3ccccc3)c(N3CCCC(C)C3)c2cc1OC (stereo not drawn) | 2 | 90 | 78* | 3 | 71*
CC(NC(=O)C12CC3CC(CC(C3)C1)C2)C(=O)N/N=C/C1=C(N2CCOCC2)C(=C\c2ccccc2)/CC1 (stereo not drawn) | 0 | 102 | 71* | 3 | 9
NC(=O)C1CCN(C2=C(Cl)C(=O)c3ccccc3C2=O)CC1 | -1 | 102 | 52* | -2 | 29
N#Cc1c(/N=C/c2ccc(-c3ccccc3C(=O)O)o2)sc2c1CCCC2 | 0 | 99 | 0 | 11 | .
CCC1CCCCN1S(=O)(=O)c1ccc(NC(=O)c2ccncc2)cc1 (stereo not drawn) | 0 | 89 | 3 | 2 | .
CCOc1cc(/C=N/NC(=O)C(N)=O)cc(Br)c1O | -1 | 100 | -4 | 0 | .
C[C@H](CO)N1C[C@H](C)[C@@H](CN(C)C(=O)Nc2ccccc2)Oc2c(NC(=O)Nc3ccc(C(F)(F)F)cc3)cccc2C1=O | 4 | 106 | 83* | 3 | 92*
CC(C)CNc1ncnc2c1ncn2[C@H]1CN(Cc2cccs2)C[C@@H](CO)O1 | 2 | 93 | -7 | -1 | .
COc1cccc(NC(=O)CN2C(=O)CSc3ccc(S(=O)(=O)N4CCCCC4)cc32)c1 | 0 | 101 | 53* | 4 | 66*
CCOC(=O)C1CCCN(c2nc3c(C)cccn3c(=O)c2/C=C(\C#N)C(=O)NCc2ccco2)C1 (stereo not drawn) | 0 | 98 | 52* | -172 | 54*
COC(=O)c1cc(C(=O)NCc2ccc3c(c2)OCO3)cc([N+](=O)[O-])c1 | 0 | 98 | 59* | 3 | 71*
CCCN(CC(=O)Nc1ccccc1Br)CC(=O)Nc1ccc(F)c(F)c1F | -1 | 96 | 18 | 0 | .
Cc1c(C)c2ccc(OCC(=O)N3CCN(c4ccccc4)CC3)cc2oc1=O | 0 | 96 | 56* | 0 | 64*
CCN1C(=O)[C@H]2[C@@H](c3ccc(-c4cccc(Cl)c4)c(OC)c3)N[C@@](Cc3ccccc3)(C(=O)OC)[C@H]2C1=O | -3 | 102 | 47 | -1 | .
O=c1nc(SCc2c(F)cccc2Cl)nc(-c2ccc(Cl)cc2)[nH]1 | 1 | 98 | 57* | 2 | 17
COC(=O)[C@@]12CCCCN1[C@H](c1ccc(-c3ccc(Cl)c(Cl)c3)c(OC)c1)[C@H]1C(=O)N(C)C(=O)[C@H]12 | 0 | 92 | 60* | 1 | 17
O=C(CN1CC(c2ccccc2)CC1=O)N/N=C/c1cc(Br)ccc1O (stereo not drawn) | -1 | 93 | 69* | -91 | 85*
COc1ccc(C2CC23N=C(c2ccccc2)OC3=O)cc1 (stereo not drawn) | 2 | 96 | 85* | 3 | 96*
COc1ccc(NC2=Nc3ccccc3N3C2=Nc2c(c(C)nn2-c2ccc(C)cc2)C3c2cccnc2)cc1 (stereo not drawn) | 4 | 110 | 70* | -28 | 9
COc1cccc(CN2CC(C(=O)N(C)C3CCOCC3)CCC2=O)c1 (stereo not drawn) | 0 | 97 | -6 | 0 | .
O=C(O)CN1C(=O)/C(=C\c2ccccc2OCc2ccc(Cl)cc2)SC1=S | 1 | 103 | 14 | 1 | .
O=C(COc1ccccc1)OCc1csc(Nc2ccccc2)n1 | 1 | 99 | 8 | 0 | .
SMILES | iPSC survival up | ABCB6 inh MLPCN | FAS-TE inh | SENP1 FRET inh | FAS-TE inh conf
CCn1c(SCC(=O)Nc2ncc(C(F)(F)F)cc2Cl)nnc1-c1cccc(C)c1 | 0 | 98 | 80* | -1 | 81*
Cc1nc2ccc(NS(=O)(=O)c3ccc(F)c(F)c3F)cc2s1 | 0 | 94 | -6 | 26 | .
C=CCOc1c(Cl)cc(CNCCCN2CCOCC2)cc1OC | -1 | 97 | -3 | 0 | .
O=C(/C=C/c1cccs1)N1CCC2(CC1)Oc1ccc(F)cc1C(=O)C21CC(c2ccccc2)=NO1 (stereo not drawn) | 10 | 106 | 25 | -1 | .
O=C(N/C(=C/c1ccc([N+](=O)[O-])cc1)C(=O)N1CCCC1)c1ccccc1 | 0 | 95 | 2 | 0 | .
COc1ccc(S(=O)(=O)N2CCN=C2SCc2cccc(F)c2)cc1 | 0 | 94 | 25 | 1 | .
O=S(=O)(c1ccccc1)c1nnn2c1nc(NC1CCN(Cc3ccccc3)CC1)c1ccccc12 | -1 | 112 | 82* | -8 | 79*
COc1ccc(CCNC2=C(Cl)C(=O)N(CCc3ccccc3)C2=O)cc1OC | -3 | 81 | 9 | -13 | .
CCOc1ccc(C2OCCC(C)O2)cc1OC (stereo not drawn) | 3 | 99 | -11 | 2 | .
CCCc1cc2c(cc1N(C)S(=O)(=O)c1ccccc1)OCO2 | 1 | 95 | 20 | -1 | .
CC(C)O/C(=N/S(=O)(=O)c1ccc(Cl)cc1)c1ccccc1 | 2 | 112 | 15 | 1 | .
CCOC1=C2[C@@H](CN(S(=O)(=O)c3ccccc3C)[C@H]2c2ccc(Cl)cc2)[C@H]2C(=O)N(c3ccccc3)C(=O)[C@H]2C1 | 0 | 102 | 83* | 1 | 16
COc1ccc(Cl)cc1-c1cc(C(=O)NCc2ccc(C(F)(F)F)cc2)[nH]n1 | 0 | 99 | 56* | 0 | 55*
O=C(Nc1nc(-c2ccc(S(=O)(=O)N3CCCCCC3)cc2)cs1)c1cccs1 | -2 | 86 | 29 | -3 | .
N#Cc1c(/N=C/c2ccc(-c3ccc(C(=O)O)c(Cl)c3)o2)sc2c1CCCC2 | 0 | 98 | 50* | 2 | 41
O=C(N/C(=C/C=C/c1ccccc1)C(=O)N1CCCCC1)c1ccc([N+](=O)[O-])cc1 | -1 | 89 | 92* | 2 | 94*
CCCOc1ccc(N2C(=O)CC(SC(=N)N3N=C(c4ccccc4)CC3c3ccccc3)C2=O)cc1 (stereo not drawn) | 1 | 101 | 69* | -1 | 15
